In the library only some 4.9% were active in any assay of this set; here they are far more common.
STAT3 act: activators of IL-6 induced STAT3 signaling. activation (% of control), % at 5.6 µM. actives 0.91% (n = 190,000). AID 871. U3A cells, IL-6 STAT3-luciferase reporter, luminescence; 100% = signal with IL-6 EC80 alone;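 active = activation above the screen-wide mean of compound activation plus 3 SD, cut at about 130% in these data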;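 also: 0% = background luminescence of wells with medium and substrate only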
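Test system: human U3A cells carrying STAT3-luciferase construct; control set: IL-6-only wells as 100% reference; timing: compound pre-incubation 1 h before IL-6, then 6 h stimulation at 37 °C; also added: IL-6 stimulus at 33 ng/mL final; evaluation: % activation versus median of IL-6-stimulated wells; detection: reporter luminescence signal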
APP 5'UTR act: activates APP 5'UTR luciferase reporter; SH-SY5Y APP 5'UTR luciferase reporter, luminescence; zero percent = DMSO vehicle wells; activation, % at 2 µM; actives 1% (n = 190,000); AID 1276;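 active = activation above a set limit, based on mean plus 3 SD of controls, cut at about 140% in these data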
STAT3 inh: STAT3 signaling inhibition; AID 862; actives 0.89% (n = 190,000); inhibition, % at 5.5 µM; U3A cells, IL-6 STAT3-luciferase reporter, luminescence; host cell line lacks STAT1;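 active = inhibition above the mean inhibition across all screened compounds plus 3 SD, cut at about 44% in these data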;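 also: 0% = DMSO only wells and 100% = 100 µM nifuroxazide control wells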
STAT1 blocker: STAT1 signaling inhibition; NIH 3T3 STAT1-luciferase reporter, IFN-gamma, luminescence; inhibition, % at 5.5 µM; actives 0.35% (n = 200,000); AID 920;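 active = inhibition above a set limit, the mean inhibition across all tested compounds plus 3 SD, cut at about 34% in these data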;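 also: 0% = IFN-gamma with DMSO and 100% = IFN-gamma with 300 µM nifuroxazide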
STAT1 act: activators of IFN-gamma induced STAT1 signaling | NIH 3T3 STAT1-luciferase reporter, luminescence; 100% = IFN-gamma alone, no compound | activation (% of control), % at 5.5 µM | actives 2.6% (n = 200,000);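 active = activation above the screen-wide mean activation plus 3 SD, cut at about 130% in these data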;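 also: raw ratio to IFN-gamma control signal so 100% means no change and 0% no light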
NF-kB neuron act: raises NF-kB expression in human neuronal cells; actives 1.6% (n = 190,000); AID 1239; NF-kB reporter expression; stronger effect = higher value; fold change at 12.5 µM; in the data active = fold change above about 3.3
* = called active by the depositor.

SMILES	STAT3 act	APP 5'UTR act	STAT3 inh	STAT1 blocker	STAT1 act	NF-kB neuron act
Nc1nnc(-c2ccc(Cl)cc2Cl)s1	100	30	5	-53	147*	2.6
Nc1ccc2c(c1)C/C(=C/c1ccco1)C2=O	101	189*	0	-126	210*	1
Cc1ccc2nc(-c3ccc(NC(=S)NC(=O)C(C)C)cc3)sc2c1	103	120	2	-15	114	3.2
Cc1ccc(-c2nn(-c3ccccc3)cc2CSC(=N)N)cc1	103	16	-3	-2	102	4.9*
Cc1cccc(N/N=C2/COC(C)(C)CC2=O)c1	97	71	2	-40	136*	1.2
O=C(OCc1nc2ccccc2s1)c1cccc(S(=O)(=O)N2CCOCC2)c1	139*	52	-40	-33	130*	0.97
Oc1ccc(CN2CCCCC2)c2cccnc12	100	-88	4	-1	99	11*
O=C(Cn1cccc1C(=O)c1ccccc1)NCCC1=CCCCC1	112	-6	-1	-4	103	1.9
COc1c(Cl)cc(Cl)cc1C(=O)Nc1ccc(C(=O)O)cc1	101	-18	0	-4	104	1.1
COc1ccc([N+](=O)[O-])cc1NC(=O)c1ccc(CN(c2ccccc2)S(C)(=O)=O)cc1	96	-10	5	1	99	1
COc1ccc(NC(=O)Nc2nnc(C(C)C)s2)cc1	97	69	12	-33	130*	2.4
O=C(O)C1CCN(C(=O)CSc2nc3ccccc3s2)CC1	103	18	7	2	97	0.86
COc1ccccc1-c1n[nH]c(=S)n1Cc1ccco1	121	1	-16	-6	104	1.2
CC(=O)Nc1ccc2nc(-c3ccc(Br)o3)[nH]c2c1	103	72	-4	-37	133*	1.5
O=C(O)c1ccc(-c2nc(-c3ccc(Cl)cc3Cl)cs2)cc1	132	122	-20	-42	137*	2.1
CCS(=O)(=O)N1Cc2ccccc2CC1C(=O)Nc1nc(C)cs1 (configuration not stated)	91	104	12	-36	134*	1.1
N#C/C(=C\c1ccccc1)C(=O)OCC(=O)N1CCCC1	103	-2	-1	-4	103	1.2
Cc1cnc(NC(=O)CCCSc2nc3ccccc3s2)s1	135*	-8	-31	1	99	0.98
O=C(c1cc(COc2ccc3ncccc3c2)on1)N1CCCC(O)C1 (configuration not stated)	87	4	19	23	78	0.96
CC(C)(C)C(O)CN1CCCC1 (configuration not stated)	100	1	3	2	97	1.2
Cc1ccc(Cn2ccnc2C(=O)Nc2ccccc2)cc1	109	85	-4	-48	142*	1.1
O=c1c2ccccc2nnn1COc1ccc(F)cc1Cl	95	25	9	-50	144*	2.3
Cc1ccc(CNC(=O)c2ccc(COc3ccccc3)cc2)cc1	101	-12	-4	-1	101	0.98
COc1ccc(-c2csc(=Nc3c(C)n(C)n(-c4ccccc4)c3=O)n2C(C)(C)C)cc1	101	-7	2	-5	104	1.2
Cc1nn(-c2ccccc2)c(C)c1/C=N/NC(=O)c1cc(-c2cccs2)[nH]n1	128	-93	-37	-1	101	0.65
SMILES	STAT3 act	APP 5'UTR act	STAT3 inh	STAT1 blocker	STAT1 act	NF-kB neuron act
O=C(/C=C/c1ccc2c(c1)OCCCO2)c1ccccc1O	107	216*	-8	-31	128	3.6*
NC(=S)Nc1ccc2cn[nH]c2c1	110	32	2	-4	103	1.1
CSC(=S)N/N=C(\C)c1ccccc1	87	-3	18	-11	109	5.9*
S=C(Nc1ccccc1)c1nc2ccccc2s1	131	101	-32	-42	138*	2.4
Cc1cccc(NC(=O)CCCn2c(=S)[nH]c3ccccc3c2=O)c1	106	7	6	8	92	1.4
O=C(N/N=C/c1ccccc1)NC1CCCCC1	101	22	1	-16	114	1.5
COc1cc(C=O)ccc1OCCCCOc1ccccc1[N+](=O)[O-]	98	-15	3	1	99	1.1
C=CCc1cc(C=O)cc(OCC)c1O	100	-3	5	-9	107	0.95
Cc1cccc(-c2cc3nc(C)cc(C)n3n2)c1	116	142*	-16	-57	150*	5.9*
COc1ccc(-c2nsc3c(N4CCCCC4C)ncnc23)cc1 (configuration not stated)	16	-34	99*	81*	24	0.19
O=C1NCCN(Cc2ccoc2)C1CC(=O)N(CCO)Cc1ccccc1 (configuration not stated)	94	0	11	-4	102	1.1
O=S(=O)([N-]c1nc2ccccc2nc1-[n+]1ccc(-c2ccncc2)cc1)c1ccccc1	111	75	-8	-31	129*	0.82
O=C(O)c1sc2cc(C(F)(F)F)cnc2c1-c1cccs1	101	3	-1	-8	107	1.1
CCOC(=O)c1sc(=NC(=O)c2ccc(Cl)s2)n(C)c1C	137*	146*	-47	-54	151*	1.5
CSc1nnc2ccc(-c3cccs3)nn12	91	7	19	-6	104	1.4
CCN(CC)c1ncnc2c1ncn2Cc1c(Cl)cccc1Cl	98	-2	5	1	99	0.99
CCN(CCn1cccn1)C(=O)CCc1nnc(CCCc2ccccc2)o1	118	67	-19	-53	147*	4.1*
CCCOc1ccc(/C=N/Nc2ccccc2[N+](=O)[O-])c(O)c1	92	173*	12	-13	111	0.86
Cc1cc(C)c2c(N)c(C(=O)NC3CC3)sc2n1	73	-20	34	-4	104	1.1
CC(NC(=O)COC(=O)/C(=C/c1cccs1)c1cccs1)c1ccccc1 (configuration not stated)	108	-2	-6	7	94	0.78
O=C1CC(c2ccccc2)=Nc2ccccc2N1	94	0	8	4	96	1.6
COc1ccc(-c2nc3ccc(N4CCN(C)CC4)cc3c(=O)[nH]2)cc1	111	3	-2	-32	130*	1.6
